Assay results: ChEMBL document CHEMBL1926621, “New potent 5-HT(2A) receptor ligands containing an N'-cyanopicolinamidine nucleus: Synthesis and in vitro pharmacological evaluation” (Eur J Med Chem, 2012)

Assays:
[1] = molecular target: T1, Adrenergic receptor alpha-2 (Rattus norvegicus, UniProt P22086+P19328+P22909); assay: Displacement of [3H]yohimbine from rat brain cortex adrenergic alpha2 receptor after 30 mins by liquid scintillation counting
T1 sequence (P22086 whole entry): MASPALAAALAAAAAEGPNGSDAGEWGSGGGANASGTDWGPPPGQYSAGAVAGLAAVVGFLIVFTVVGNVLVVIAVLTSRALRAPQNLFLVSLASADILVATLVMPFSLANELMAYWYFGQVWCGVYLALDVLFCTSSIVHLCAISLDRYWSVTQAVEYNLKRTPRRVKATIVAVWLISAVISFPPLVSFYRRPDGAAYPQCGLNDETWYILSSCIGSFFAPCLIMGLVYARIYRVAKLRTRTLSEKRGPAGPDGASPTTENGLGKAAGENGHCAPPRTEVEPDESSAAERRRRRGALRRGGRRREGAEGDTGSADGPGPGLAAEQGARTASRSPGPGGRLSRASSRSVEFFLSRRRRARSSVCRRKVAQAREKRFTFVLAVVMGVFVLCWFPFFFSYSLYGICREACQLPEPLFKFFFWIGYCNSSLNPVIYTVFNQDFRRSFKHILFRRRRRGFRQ
T1 sequence (P19328 whole entry): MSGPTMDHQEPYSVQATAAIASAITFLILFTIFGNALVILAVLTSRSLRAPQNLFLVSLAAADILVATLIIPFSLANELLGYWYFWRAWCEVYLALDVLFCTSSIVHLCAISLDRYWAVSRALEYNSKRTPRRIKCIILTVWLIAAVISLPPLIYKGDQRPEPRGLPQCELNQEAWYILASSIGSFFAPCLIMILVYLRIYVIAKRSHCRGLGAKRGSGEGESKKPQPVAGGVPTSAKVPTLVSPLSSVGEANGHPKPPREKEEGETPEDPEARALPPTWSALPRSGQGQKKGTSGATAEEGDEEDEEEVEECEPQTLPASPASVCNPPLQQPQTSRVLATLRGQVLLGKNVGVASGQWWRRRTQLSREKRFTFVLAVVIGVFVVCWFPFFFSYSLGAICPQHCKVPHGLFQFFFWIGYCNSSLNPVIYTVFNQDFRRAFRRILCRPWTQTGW
T1 sequence (P22909 whole entry): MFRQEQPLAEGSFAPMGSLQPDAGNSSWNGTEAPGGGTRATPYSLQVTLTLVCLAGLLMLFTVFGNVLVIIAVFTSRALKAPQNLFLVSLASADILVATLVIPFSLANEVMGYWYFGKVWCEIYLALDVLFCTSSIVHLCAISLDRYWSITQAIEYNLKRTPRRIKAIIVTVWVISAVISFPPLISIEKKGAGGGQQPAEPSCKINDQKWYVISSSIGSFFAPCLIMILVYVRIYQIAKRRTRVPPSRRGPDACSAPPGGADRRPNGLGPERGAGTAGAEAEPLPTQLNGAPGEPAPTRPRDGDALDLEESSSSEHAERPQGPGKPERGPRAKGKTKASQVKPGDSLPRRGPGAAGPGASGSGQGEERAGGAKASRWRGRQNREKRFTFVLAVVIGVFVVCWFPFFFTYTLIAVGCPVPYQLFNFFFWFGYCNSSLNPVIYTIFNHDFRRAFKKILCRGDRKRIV
Outline: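 Cortex homogenized in 5 mM Tris-HCl, 5 mM EDTA pH 7.3, spun three times at 50,000 g, resuspended in 50 mM Tris-HCl, 0.5 mM EDTA pH 7.5. [3H]yohimbine 1 nM final, 10 mg fresh tissue, 30 min at 25 °C. Phentolamine defined nonspecific binding. Ki by Cheng-Prusoff.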

[2] = molecular target: 5-hydroxytryptamine receptor 2A (Rattus norvegicus) (UniProt P14842); assay: Displacement of [3H]ketanserin from Sprague-Dawley rat brain cortex serotonin 5-HT2A receptor at 0.00001 uM after 15 mins by liquid scintillation counting
[3] = molecular target: 5-hydroxytryptamine receptor 2A (Rattus norvegicus) (UniProt P14842); assay: Displacement of [3H]ketanserin from Sprague-Dawley rat brain cortex serotonin 5-HT2A receptor at 0.0000001 uM after 15 mins by liquid scintillation counting

Chain of 5-hydroxytryptamine receptor 2A (Rattus norvegicus) (P14842 whole entry): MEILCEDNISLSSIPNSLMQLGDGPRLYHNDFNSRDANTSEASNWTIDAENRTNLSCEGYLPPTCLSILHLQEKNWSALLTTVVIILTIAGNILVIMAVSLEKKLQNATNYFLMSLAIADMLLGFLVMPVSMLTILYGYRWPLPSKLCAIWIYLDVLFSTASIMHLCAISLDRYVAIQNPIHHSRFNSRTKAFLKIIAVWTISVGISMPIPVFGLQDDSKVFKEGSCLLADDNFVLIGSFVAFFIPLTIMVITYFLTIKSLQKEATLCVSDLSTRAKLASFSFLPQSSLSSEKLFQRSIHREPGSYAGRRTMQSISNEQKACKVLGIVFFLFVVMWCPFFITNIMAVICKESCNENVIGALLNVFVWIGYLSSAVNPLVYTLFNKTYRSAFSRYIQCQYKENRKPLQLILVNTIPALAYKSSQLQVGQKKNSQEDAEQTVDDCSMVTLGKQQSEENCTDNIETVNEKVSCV

| SMILES | Ki [1] [µM] | inhibition [2] [%] | inhibition [3] [%] |
| --- | --- | --- | --- |
| COc1ccccc1N1CCN(CCCN/C(=N\C#N)c2ccccn2)CC1 | 0.245 | 65.9 | 21.9 |
| N#C/N=C(\NCCCN1CCN(c2cccc(C(F)(F)F)c2)CC1)c1ccccn1 | > 10 | 62.8 | 34.9 |
| Cc1cccc(N2CCN(CCCN/C(=N\C#N)c3ccccn3)CC2)c1C | 0.318 | – | – |
| N#C/N=C(\NCCCN1CCN(c2ncccn2)CC1)c1ccccn1 | – | 44.3 | 24.2 |
| CCOc1ccccc1N1CCN(CCCN/C(=N\C#N)c2ccccn2)CC1 | 0.571 | – | – |
| N#C/N=C(\NCCCN1CCN(c2ccccn2)CC1)c1ccccn1 | > 10 | – | – |
